Among the data in ChEMBL document CHEMBL1129531, “2-substituted piperazines as constrained amino acids. Application to the synthesis of potent, non carboxylic acid inhibitors of farnesyltransferase” (J Med Chem, 1996) are IC50, CTE and MIC values, retold here.

Assay [1] has as its target Protein farnesyltransferase (Homo sapiens, UniProt P49354+P49356). Briefly: Inhibition of [3H]FPP incorporation into Ha-Ras by Farnesyltransferase. It is filed as protein-complex assay. The essentials:
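Recombinant human Ha-Ras protein as acceptor, with [³H]FPP as farnesyl donor. Read-out is FTase-catalyzed radiolabel incorporation into Ha-Ras. IC50 is the concentration giving 50% inhibition, reported ±SEM with the number of determinations given.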

For assay [2], the target named is Protein farnesyltransferase (Rattus norvegicus, UniProt Q02293+Q04631). Put plainly: Inhibition of post-traslational processing of Ras protein in RAT1 cell line. In kind it is functional, cell-based. The essentials: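 RAT1 cells transformed with viral Ha-ras were incubated with compound for 24 h, then lysed. Ras was immunoprecipitated and resolved by denaturing gel electrophoresis to detect inhibition of post-translational processing (farnesylation). IC50 derived.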

Assay [3] can be described thus: Inhibition of human Geranylgeranyl transferase type I. The essentials: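 Recombinant human GGTase I. IC50 reported ±SEM with the number of determinations given.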
Assay [4] relates to Rat1. Briefly: Highest nontoxic concentration in RAT1 cells. In kind it is functional. Summed up:
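Cultured RAT1 cells; viability assessed by viable staining with MTT. Value is the highest nontoxic concentration, i.e. the concentration compatible with ≥90% cell survival.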

A short description of assay [5]: Inhibition of anchorage-independent growth of ras-transformed cells in soft agar. It is filed as functional. The essentials:
(§1)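 RAT1 cells transformed with v-ras or v-raf were grown in soft agar with compound. MIC is the minimum concentration reducing the size and number of colonies relative to vehicle-treated control. A v-mos-transformed cell line served as control, tested up to 2.5 µM.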

Assay [6] is described as follows: Inhibition of anchorage-independent growth of raf-transformed cells in soft agar. It is filed as functional. Summed up: as §1
For assay [7], the target named is Geranylgeranyl transferase type I (Bos taurus, UniProt P29702+Q5EAD5). Put plainly: Inhibition of bovine Geranylgeranyl transferase type I. It is filed as protein-complex assay. The essentials:
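Type-I GGTase from bovine source. IC50 reported ±SEM with the number of determinations given.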

Converted amounts (≈) assume the structure as drawn.

Take `N[C@@H](CS)CN1CCN(C(=O)c2cccc3ccccc23)C[C@@H]1CCOC1CC1`: the IC50 – broadly, the midpoint of a concentration-inhibition curve – was 1 nM in assay [1], 500 nM in assay [2] and 3.9 µM in assay [3]. The same molecule yielded a CTE in assay [4] of 25 µM. Also, the MIC – broadly, the lowest concentration found to suppress growth – in assay [5] is 2.5 µM (≈ 1.03 µg/mL).
Take `CCCC[C@H]1CN(C(=O)c2cccc3ccccc23)CCN1C[C@@H](N)CS`: the IC50 in assay [1] came out at 1 nM; in assay [2] it was 500 nM; in assay [7], 160 nM. For the same molecule, the MIC in assay [6] was over 10 µM; in assay [5], 10 µM (≈ 3.86 µg/mL). Moreover, the CTE in assay [4] came to 10 µM.
On to `COCC[C@H]1CN(C(=O)c2cccc3ccccc23)CCN1C[C@@H](N)CS`, for which the IC50 in assay [1] worked out at 3 nM; in assay [2], 500 nM; in assay [7], 10000 nM. Also, the MIC was over 50 µM in assay [6] and 10 µM (≈ 3.88 µg/mL) in assay [5]. This molecule also displayed a CTE in assay [4] of over 100 µM.
The molecule `CCCC[C@H]1CN(C(=O)c2ccccc2)CCN1C[C@@H](N)CS` displayed an IC50 in assay [1] of 24 nM.
For the molecule `CCCC[C@H]1CN(C(=O)c2cccc(C)c2C)CCN1C[C@@H](N)CS`, the concentration for half-maximal inhibition (IC50) amounted to 5 nM in assay [1] and 360 nM in assay [7].
For `Cc1cccc(C(=O)N2CCN(C[C@@H](N)CS)CC2)c1C`, in that order: 160 nM and 2800 nM.
For the molecule `CC[C@H]1CN(C(=O)c2cccc(C)c2C)CCN1C[C@@H](N)CS`, the IC50 in assay [1] was determined as 68 nM.
